In the library only some 1.5% were active in any assay of this set; here they are far more common.
S100A4 MyoIIA: S100A4-myosin IIA interaction inhibition; S100A4/TAMRA-MyoIIA peptide fluorescence polarization; inhibition, % at 10.7 µM; 360,000 compounds, 0.14% hits;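 active = mean inhibition of at least 70% across replicates, with every replicate also reaching that level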
Target sequence (P26447 whole entry, looked up): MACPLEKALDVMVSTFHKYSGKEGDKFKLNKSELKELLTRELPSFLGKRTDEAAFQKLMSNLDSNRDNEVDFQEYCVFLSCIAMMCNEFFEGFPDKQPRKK
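Material: S100A4 monomer (human). Medium: Calcium-containing HEPES buffer, pH 7.2. Probe or stimulus: labelled myosin peptide probe, 5 nM. Compound dosing: one concentration per compound. Timing: polarization read 5 min after assay mix addition, stable 5–60 min. Benchmarks: DMSO as neutral control, TFP as positive control.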
MLL AF4-AF9 inh: inhibitors of human MLL-AF4/AF9 interaction; AlphaScreen, biotin-AF4 peptide binding to FLAG-AF9; inhibition, % at 10 µM; 350,000 compounds, 0.47% hits; AID 651704;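 active = every replicate reaching a set inhibition limit, whatever the replicate mean, cut at about 25% in these data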
Target sequence (P42568 whole entry, looked up): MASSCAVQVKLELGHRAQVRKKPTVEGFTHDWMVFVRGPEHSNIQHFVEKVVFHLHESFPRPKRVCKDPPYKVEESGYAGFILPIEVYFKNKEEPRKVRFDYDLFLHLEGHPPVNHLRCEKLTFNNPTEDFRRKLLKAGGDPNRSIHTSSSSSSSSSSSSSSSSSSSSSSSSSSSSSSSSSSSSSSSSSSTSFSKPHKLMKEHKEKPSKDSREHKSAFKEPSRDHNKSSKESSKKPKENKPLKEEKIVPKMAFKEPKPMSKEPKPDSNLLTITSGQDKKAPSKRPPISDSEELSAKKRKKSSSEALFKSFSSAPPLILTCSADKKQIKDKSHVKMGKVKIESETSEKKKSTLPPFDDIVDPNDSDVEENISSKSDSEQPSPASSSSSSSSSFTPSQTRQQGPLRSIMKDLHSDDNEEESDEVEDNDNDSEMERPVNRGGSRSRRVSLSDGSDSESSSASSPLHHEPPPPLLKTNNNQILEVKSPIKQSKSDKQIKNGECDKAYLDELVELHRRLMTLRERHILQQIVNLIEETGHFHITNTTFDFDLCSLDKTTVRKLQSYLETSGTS
ERAP1 HTS inh: blocks human ERAP1 aminopeptidase activity; Q9NZ08; recombinant ERAP1, Leu-AMC fluorescence, 60 min; inhibition, % at 10.7 µM; 340,000 compounds, 0.15% hits; AID 652197;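 active = mean replicate inhibition of at least 30%, or all replicates individually reaching that 30% level; inactive = mean below 30% and not every replicate reaching it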
GSIS activator: GLuc luminescence reporter in INS-1E cells, primary screen for activators of glucose-dependent secretion of insulin; AID 743287; activation, % at 16.6 µM; 370,000 compounds, 0.61% hits; INS-1E GLuc reporter insulin secretion, 2-3 h;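 active = lowest replicate activation of at least 40%, so every replicate reaches that level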
RAD52 inh: blocks human RAD52 DNA annealing. 360,000 compounds, 0.46% hits. inhibition, % at 18.7 µM. P43351. AID 651710. recombinant RAD52 DNA annealing, FRET fluorescence;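 active = every replicate showing at least 50% inhibition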
Each line names hits and unclear results; the compound was inactive in the other large screens; ! = not confirmed by another sample.

C[C@H](CO)N1C[C@H](C)[C@H](CN(C)C(=O)C2CCC2)Oc2cc(-c3ccc(F)cc3)ccc2S1(=O)=O	none (no result: S100A4 MyoIIA, MLL AF4-AF9 inh, ERAP1 HTS inh, RAD52 inh)
C[C@@H]1NC(=O)[C@H](CCC(N)=O)NC(=O)c2cc([N+](=O)[O-])cc(I)c2NCCC[C@@H](C(N)=O)NC1=O	none
CC=Cc1ccc2n(c1=O)C[C@@H]1[C@@H](CO)[C@H](C(=O)NCCc3ccncc3)N(Cc3cncnc3)[C@H]21 (mixture of isomers)	none
Cc1ccc(S(=O)(=O)N(C)C[C@@H]2Oc3ccc(NS(C)(=O)=O)cc3CC(=O)N([C@@H](C)CO)C[C@@H]2C)cc1	none
CCN1[C@H](C(=O)NCCc2cn(C)cn2)[C@@H](CO)[C@@H]2Cn3c(ccc(-c4cccnc4)c3=O)[C@@H]21	none
CS(=O)(=O)N1CC2(C1)[C@@H](c1ccccc1)[C@@H](CO)N2C(=O)C1CCC1	none (no result: S100A4 MyoIIA, MLL AF4-AF9 inh, ERAP1 HTS inh, RAD52 inh)
COc1ccc(CN(C)C[C@@H]2OCCCC[C@H](C)Oc3ccc(NC(=O)Nc4ccc(C(F)(F)F)cc4)cc3C(=O)N([C@@H](C)CO)C[C@H]2C)cc1	RAD52 inh 52
N#C[C@H]1[C@H](c2ccc(C#CC3CCCC3)cc2)[C@@H](CO)N1C(=O)c1cccc(F)c1	none
C[C@@H]1CCCCO[C@@H](CN(C)Cc2ccncc2)[C@H](C)CN([C@H](C)CO)C(=O)c2cc(NC(=O)Nc3ccc(C(F)(F)F)cc3)ccc2O1	none
CN(CC(=O)Nc1cccc(F)c1)C(=O)Cn1c(=O)cnc2ccccc21	MLL AF4-AF9 inh 29.0
CCn1nc(NC(C)=O)c2cc3cccc(C)c3nc21	ERAP1 HTS inh 75
CCCCOc1ccc(C2=NNC(=O)CC2)cc1	GSIS activator 45
O=C(O)CSCC(=O)Nc1cc(C(F)(F)F)ccc1Cl	GSIS activator 48.8 (no result: S100A4 MyoIIA, MLL AF4-AF9 inh, ERAP1 HTS inh, RAD52 inh)
CCOC(=O)Nc1cccc(OCC(=O)Nc2ccc3c(c2)CCC3)c1	GSIS activator 45
COc1ccc(CCNC(=O)COC(=O)CSc2ccc(C(N)=O)cc2[N+](=O)[O-])cc1OC	GSIS activator 46.0
CS(=O)(=O)c1cnc(-c2ccccc2)nc1Oc1ccc(F)cc1	GSIS activator 65 (no result: S100A4 MyoIIA, MLL AF4-AF9 inh, ERAP1 HTS inh, RAD52 inh)
CCOCCCn1c(=N)c(S(=O)(=O)c2ccccc2)cc2c(=O)n3cc(C)ccc3nc21	MLL AF4-AF9 inh 25.9
COc1ccc2c3c(n(C)c2c1)[C@@H](CO)N(C(=O)C1CCCC1)CC31CCN(Cc2cccc(F)c2)CC1	MLL AF4-AF9 inh 37.7
C[C@@H]1CN([C@@H](C)CO)S(=O)(=O)c2ccc(-c3cccnc3)cc2O[C@@H]1CN(C)C(=O)C1CC1	none (no result: S100A4 MyoIIA, MLL AF4-AF9 inh, ERAP1 HTS inh, RAD52 inh)
COc1ccc(CCNC(=O)CSc2n[nH]c(C)c2[N+](=O)[O-])cc1OC	GSIS activator 52.4 (no result: ERAP1 HTS inh)
CCOC(=O)C(C)Oc1cccc2c(=O)n(CC(=O)Nc3ccc4c(c3)OCCO4)ccc12 (stereo not given)	MLL AF4-AF9 inh 45 (no result: GSIS activator)
CC[n+]1c(C)n(C)c2cc(S(=O)(=O)N(C)C)ccc21	ERAP1 HTS inh 51
C[C@@H]1CN([C@H](C)CO)C(=O)c2cccc(NS(=O)(=O)c3ccccc3)c2O[C@H]1CN(C)S(=O)(=O)c1ccc(Cl)cc1	none
Cc1cc(Br)cc(Cl)c1OC(=O)c1ccncc1	GSIS activator 94
COc1ccc(C)cc1NS(=O)(=O)c1ccc(Cl)nc1	none
COc1ccc(C(=O)C2CCCN(C(=O)c3n[nH]c4c3CCCC4)C2)cc1OC (stereo not given)	GSIS activator 67
COc1cccc2c1C(=O)c1c(O)c3c(c(O)c1C2=O)CC(O)(C(C)=O)CC3OC1CC(O)C(O)C(C)O1 (stereo not given)	S100A4 MyoIIA active, ERAP1 HTS inh 32 (no result: GSIS activator)
C[C@H]1CN([C@@H](C)CO)C(=O)c2cccc(NC(=O)C3CC3)c2O[C@H]1CN(C)S(C)(=O)=O	none
CCC(=O)N[C@@H]1C=C[C@@H](CC(=O)NCC2CC2)O[C@H]1CO	none (no result: S100A4 MyoIIA, MLL AF4-AF9 inh, ERAP1 HTS inh, RAD52 inh)
CCN1CCN(CCCNC(=O)c2cc3c(s2)-c2ccccc2OC3)CC1	ERAP1 HTS inh 54
Cc1ccc2nc(N(CCCN(C)C)C(=O)CCc3ccccc3)sc2c1	none (no result: GSIS activator)
CCOC(=O)c1ccccc1NC(=O)COC(=O)CCCOc1ccccc1	GSIS activator 56
Cn1c(N)c(C(=O)Nc2ccc3ccccc3c2)sc1=S	GSIS activator 85.9 (no result: S100A4 MyoIIA, MLL AF4-AF9 inh, ERAP1 HTS inh, RAD52 inh)
O=[N+]([O-])c1cccc(-c2nc3ccccc3s/c2=N/O)c1	GSIS activator 81.9
CCc1nnc(NC(=O)CSc2nc3cc4c(cc3cc2CC)OCCO4)s1	GSIS activator 49 (no result: S100A4 MyoIIA, MLL AF4-AF9 inh, ERAP1 HTS inh, RAD52 inh)
CCCNC(=O)N1CC2(CN(CC3CC3)C2)c2c(n(C)c3cc(OC)ccc23)[C@@H]1CO	none
C=CC(=O)Nc1cccc(Oc2cc(Cl)nc3[nH]ccc23)c1	none (no result: MLL AF4-AF9 inh)
COc1ccc(CN(C)C[C@@H]2OCCCC[C@H](C)Oc3ccc(NC(=O)Nc4ccc(C(F)(F)F)cc4)cc3C(=O)N([C@H](C)CO)C[C@H]2C)cc1	RAD52 inh 65 (no result: GSIS activator)
CCCCc1[nH]c(=O)c(C#N)c2c1CCCC2	GSIS activator 99.5 (no result: S100A4 MyoIIA, MLL AF4-AF9 inh, ERAP1 HTS inh, RAD52 inh)
C[C@@H]1CN([C@@H](C)CO)S(=O)(=O)c2ccc(Br)cc2O[C@@H]1CN(C)Cc1ccncc1	S100A4 MyoIIA 111
Cc1noc(C)c1NC(=O)N(C)C[C@H]1Oc2c(NC(=O)C3CCCCC3)cccc2C(=O)N([C@@H](C)CO)C[C@H]1C	none
COCCn1c(-c2ccc(Br)cc2)csc1=Nc1cccnc1	none
CO[C@H]1CN(C)C(=O)c2cc(NS(=O)(=O)Cc3ccccc3)ccc2OC[C@H](C)NC[C@H]1C	none (no result: ERAP1 HTS inh)
C[C@H](CO)N1C[C@H](C)[C@@H](CN(C)Cc2ccc3c(c2)OCO3)OCc2ccccc2-c2c(n(C)c3ccccc23)C1=O	none (no result: S100A4 MyoIIA, MLL AF4-AF9 inh, ERAP1 HTS inh, RAD52 inh)
CCCc1nnc(NC(=O)c2cc3ccccc3oc2=O)s1	none (no result: S100A4 MyoIIA, MLL AF4-AF9 inh, ERAP1 HTS inh, RAD52 inh)
COc1ccc(S(=O)(=O)Nc2ccc3c(c2)C(=O)N([C@H](C)CO)C[C@@H](C)[C@H](CN(C)S(=O)(=O)c2cccs2)O3)cc1	none
Cc1cccc(S(=O)(=O)N2CCCCN3[C@@H](CO)[C@@H](c4ccc(C#CC(C)C)cc4)[C@@H]3C2)c1	GSIS activator 57
COc1ccc([C@H]2CC(=O)C=C(c3ccc(C(=O)O)cc3)C2)cc1OC	GSIS activator 90.9
O=S(=O)(N[C@H]1CC[C@H](CCn2cc(-c3ccccn3)nn2)O[C@@H]1CO)c1cccc(Cl)c1	none
O=C(COc1ccccc1)Nc1sc2c(c1C(=O)NCc1cccnc1)CCCC2	GSIS activator 92.3 (no result: S100A4 MyoIIA, MLL AF4-AF9 inh, ERAP1 HTS inh, RAD52 inh)
COc1ccc(NC(=O)Nc2ccc3c(c2)C(=O)N(C)C[C@@H](OC)[C@H](C)CN[C@H](C)CO3)cc1	none (no result: S100A4 MyoIIA, MLL AF4-AF9 inh, ERAP1 HTS inh, RAD52 inh)
COCCCNc1ccc([N+](=O)[O-])cc1C(=O)Nc1cccc(C)n1	GSIS activator 45.5
CCS(=O)(=O)N1CC2(CN(Cc3ccccc3OC)[C@@H](CO)c3c2c2ccc(OC)cc2n3C)C1	none (no result: S100A4 MyoIIA, MLL AF4-AF9 inh, ERAP1 HTS inh, RAD52 inh)
CC(=O)C1=C(S(=O)(=O)c2ccc(C)cc2)CS(=O)(=O)C1	GSIS activator 124
Cc1ccc(Sc2cc(C(=O)NCCN(C)C)c3ccccc3n2)cc1	none
Cc1ccc(-c2ccc([C@H]3[C@@H](CO)N4CCCCN(S(=O)(=O)c5cccc(C)c5)C[C@H]34)cc2)cc1	RAD52 inh 70 (no result: GSIS activator)

Assay outcomes: PubChem, Broad Institute
